# Source: PubChem
# SF-1 act = activators of human nuclear receptor SF-1 | Q13285 | CHO-K1 Gal4-SF-1 LBD luciferase reporter; % increase over DMSO SF-1-specific signal | activation, % at 10 µM | 1.9% of 65,000 active;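 active = activation above the mean activation of all tested compounds plus 3 SD, cut at about 50% in these data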
#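 Assay system: CHO-K1 cells co-transfected with Gal4 DBD–human SF-1 LBD, 5xGal4 luciferase reporter; doses: 10 µM only; incubation: 20 h compound exposure at 37 °C after 1 h cell settling; signal: luciferase light emission; evaluation: percent activation versus DMSO; repeats: one test per compound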
# RORa activator = RORA (human) activation; activation, % at 10 µM; 1.5% of 65,000 active; AID 560; CHO-K1 Gal4-RORA LBD luciferase reporter, luminescence; percent increase over mock-subtracted basal signal;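 active = activation above the mean of all tested compounds plus 3 SD, cut at about 49% in these data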;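 note: 0% = DMSO-treated RORA cells and 100% = added signal equal to DMSO minus mock-transfected cells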
# M1 ag = M1 muscarinic receptor agonism | CHO-M1 cells, Fluo-4 calcium fluorescence, agonist mode; active compounds read high | AID 626 | 3% of 64,000 active | B-score at 10 µM;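 active = fluorescence rise, raw or as B-score row- and column-corrected plate score, outside the 99.7% band of its plate's samples, either direction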
# M1 antagonist = M1 muscarinic receptor (rat) antagonism | AID 628 | 3.4% of 64,000 active | CHO-M1 cells, Fluo-4 calcium, ACh EC80 antagonist mode; active compounds read low | B-score at 10 µM | P08482;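 active = calcium fluorescence response, raw or row-and-column corrected B-score, differing from the plate sample mean either way at a set confidence level, mostly lower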
# HePTP inh = inhibitors of human HePTP phosphatase; P35236; recombinant HePTP phosphatase activity, OD absorbance; inhibition, % at 20 µM; 0.64% of 110,000 active; AID 521; in the data active = inhibition above about 50%;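 note: plate controls were vehicle for no effect and reference inhibitor for full effect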
# Target sequence (P35236 whole entry, looked up): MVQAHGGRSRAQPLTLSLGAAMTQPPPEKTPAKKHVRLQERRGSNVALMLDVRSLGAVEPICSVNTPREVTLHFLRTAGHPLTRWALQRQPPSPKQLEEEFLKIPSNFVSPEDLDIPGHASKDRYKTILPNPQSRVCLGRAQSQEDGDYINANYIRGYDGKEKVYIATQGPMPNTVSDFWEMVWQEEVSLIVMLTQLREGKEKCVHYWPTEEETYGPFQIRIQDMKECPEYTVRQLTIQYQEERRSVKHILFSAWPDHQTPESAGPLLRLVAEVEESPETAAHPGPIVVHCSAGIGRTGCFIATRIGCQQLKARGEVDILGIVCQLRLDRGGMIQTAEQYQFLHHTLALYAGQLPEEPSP
# D1 allo mod = allosterically modulates the human D1 dopamine receptor; P21728; HEK293 D1, CRE-luciferase, dopamine EC30 potentiation; actives deviate in either direction; B-score at 10 µM; 5.9% of 58,000 active; AID 641;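 active = luminescence count or its row- and column-corrected plate score outside the 99.7% band of the plate's sample wells, on either side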
# M1 antag confirm = M1 muscarinic receptor (rat) antagonism, confirmed; CHO-M1 cells, Fluo-4 calcium, ACh EC80 antagonism; active compounds read low; shares compounds with M1 antagonist; calcium response (max-min fluorescence) at 10 µM; AID 677; 43% of 1,700 active;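 active = calcium response below the same-plate mean of wells given acetylcholine alone at its 80%-effect dose, minus 3 SD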;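 note: raw fluorescence intensity difference in arbitrary instrument units and not normalized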
# mGluR4 antag = mGluR4 (human) activity, M1 antagonist secondary assay; shares compounds with M1 antagonist; CHO-mGluR4 calcium flux, Fluo-4 fluorescence, glutamate EC80; active compounds read low; fluorescence response (max-min) at 10 µM; 0.9% of 1,700 active; AID 678;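 active = fluorescence response below the plate's average for near-maximal glutamate wells, less 3 SD of those wells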;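 note: raw unnormalized fluorescence span taken in the window right after glutamate addition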
# D1 mod confirm = confirmation of human D1 dopamine receptor allosteric modulators | shares compounds with D1 allo mod | HEK293 D1 CRE-luciferase, dopamine EC30 potentiation; active compounds read high | luminescence at 10 µM | 88% of 2,200 active | AID 642;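 active = luminescence in either of two replicates above the same-plate mean plus 3 SD of the low-dose dopamine control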
# D1 ag no DA = D1 (human) signaling in absence of dopamine; luminescence at 10 µM; AID 646; HEK293 D1 CRE-luciferase, luminescence, no dopamine; active compounds read high; 0.8% of 1,900 active; shares compounds with D1 allo mod; in the data active = luminescence above about 3900
# Isoprot counter = counter-screen for D1 modulators: isoproterenol response in HEK293 cells; shares compounds with D1 allo mod; HEK293 D1 CRE-luciferase, isoproterenol EC30 counter-screen; calls only at 10 µM; 63% of 2,200 active;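 active = luminescence in either replicate above plate mean of wells with a partly effective reference agonist dose plus 3 SD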;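 note: isoproterenol raises cAMP through native beta-adrenoceptor Gs so signal bypasses D1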
# * marks the source's active call; other numbers are inactive results; i = inactive; nt = no result shown; + = active, no number. Most compounds without a hit are left out; they make up all but 8.2% or so of the library.
SMILES,SF-1 act,RORa activator,M1 ag,M1 antagonist,HePTP inh,D1 allo mod,D1 mod confirm,D1 ag no DA,Isoprot counter,others
CCOC(=O)C1CCN(S(=O)(=O)c2cc(Br)cc3c2N(C(C)=O)C(C)C3)CC1 (stereo not drawn),-1,-8,0.43,-2.3*,10,4.6*,8392*,1388,+,M1 antag confirm=519;mGluR4 antag=200
COc1ccccc1N1CCN(C(=O)COc2cccc3ccccc23)CC1,nt,nt,nt,nt,2,nt,nt,nt,nt,
Brc1ccccc1-c1nnc(CSc2nnnn2-c2ccccc2)o1,9,38,0.87,0.58,6,0.94,nt,nt,nt,
Nc1nc(CN2CCN(c3ccccc3)CC2)nc(N2CCCc3ccccc32)n1,0,-13,-0.12,-3.1*,11,4*,8864*,1484,i,M1 antag confirm=659;mGluR4 antag=252
O=C1c2ccccc2NC(c2cccc(O)c2)N1c1ccc(Cl)cc1 (stereo not drawn),nt,nt,nt,nt,-2,nt,nt,nt,nt,
O=C1CC(N2CCN(Cc3ccc4c(c3)OCO4)CC2)C(=O)N1CCc1ccccc1 (stereo not drawn),-19,6,-2.5,-1.2*,3,2.5*,4952,960,i,M1 antag confirm=482;mGluR4 antag=220
C=CCOC(=O)C1=C(C)NC(C)=C(C(=O)OCC=C)C1c1ccc(C(=O)OC)cc1,nt,nt,nt,nt,4,nt,nt,nt,nt,
Cc1cc(C(=O)CSc2nnc(Nc3ccccc3F)s2)c(C)n1CC1CCCO1 (stereo not drawn),3,12,1.6,-1.2,1,1.8,nt,nt,nt,
O=C(NCCNC(=O)C(c1ccccc1)c1ccccc1)c1ccco1,0,18,-0.21,0.49,1,5.3*,6392*,nt,i,
CN=C1SC(CC(=O)Nc2sc3c(c2C#N)CCCC3)C(=O)N1C (stereo not drawn),-1,25,-1.3,0.78,16,nt,nt,nt,nt,
c1ccc(-c2nc3cnccn3c2Nc2ccc3c(c2)OCCO3)cc1,7,-6,-0.31,-0.012,9,0.56,nt,nt,nt,
CCC(C)(C(=O)NC1CCCC1)N(Cc1ccco1)C(=O)c1ccc2c(c1)OCO2 (stereo not drawn),-23,-23,0.026,-0.87,4,4.9*,4332,1468,i,
COc1cccc(-n2c(SC)nnc2-c2cnccn2)c1,-8,-1,0.68,-3*,-4,14*,5740,1548,i,M1 antag confirm=622;mGluR4 antag=266
CCCn1c(=NC(C)=O)c(C#N)cc2c(=O)n3cccc(C)c3nc21,-12,-20,0.11,-0.27,-11,-0.31,nt,nt,nt,
CC1CC(C)CN(c2nc3c(c(=O)[nH]c(=O)n3C)n2CCCSc2nc3ccccc3s2)C1 (stereo not drawn),-9,11,-0.32,0.75,5,nt,nt,nt,nt,
COc1ccc(C(=O)COC(=O)CCN=C2NS(=O)(=O)c3ccccc32)cc1OC,4,-4,0.012,0.04,-5,4.6*,13264*,1572,+,
COc1cc(C(=O)N2CCN(c3cc(Cl)ccc3Cl)CC2)cc(OC)c1OC,-38,1,-0.072,0.56,1,6.5*,10496*,1588,+,
COc1nc(Nc2ccc(OC)c(Cl)c2)nc(OC)n1,6,-2,-0.11,-1.2*,10,4.3*,10816*,1484,+,M1 antag confirm=603;mGluR4 antag=255
C#CCN(C#N)c1nc(NCC)nc(NC(C)C)n1,8,-5,-0.11,1.1,1,17*,18300*,1652,+,
Cc1cc(C)nc(N2CCCC(C(=O)NCc3cccc(C(F)(F)F)c3)C2)n1 (stereo not drawn),-3,0,0.35,0.16,10,-0.062,nt,nt,nt,
O=C(c1cccc([N+](=O)[O-])c1)c1ccc2c(c1)C(=O)N(c1ccccc1C(=O)O)C2=O,nt,nt,nt,nt,-3,nt,nt,nt,nt,
COc1cccc(C2=CC(c3ccc(OC)c(OC)c3OC)n3nnnc3N2)c1 (stereo not drawn),-16,17,0.34,-0.59,1,19*,12516*,nt,+,
Cc1cccc(C2CC(c3ccccc3)Nc3nc(N)nn32)c1 (stereo not drawn),0,-2,-1.8,-0.19,19,18*,16344*,1564,+,
CCOC(=O)c1c(-c2cccs2)csc1NC(=O)CSc1ncn[nH]1,29,4,-0.39,-2.7*,6,3.3*,11080*,2064,i,M1 antag confirm=621;mGluR4 antag=235
Cc1ccc(C(=O)OCC(=O)Nc2ccccc2)cc1NC(=O)c1ccco1,22,12,-0.32,0.1,0,4.4*,6808,1724,i,
SMILES,SF-1 act,RORa activator,M1 ag,M1 antagonist,HePTP inh,D1 allo mod,D1 mod confirm,D1 ag no DA,Isoprot counter,others
CNC(=O)CCn1nc(-c2ccccc2)c2ccccc2c1=O,9,-10,-1.4,-0.1,7,2.4,nt,nt,nt,
Cc1ccc(CNc2nc3ccccc3n3nnnc23)cc1,33,22,0.27,0.91,8,3.4*,15516*,1588,i,
COc1cc(/C=C2/C(=O)NC(=O)N(c3cccc(C)c3)C2=O)ccc1OCC(=O)O,nt,nt,nt,nt,5,nt,nt,nt,nt,
COc1ccc(CN2CCN(S(=O)(=O)c3ccc(NC(C)=O)cc3)CC2)cc1OC,15,-9,-1.5,-2.7*,2,5.2*,15368*,1544,+,M1 antag confirm=529;mGluR4 antag=212
CC(C)CCSc1nc2c(c(=O)[nH]c(=O)n2C)n1CCCc1ccccc1,12,14,0.082,-0.42,-4,3.3,nt,nt,nt,
CCc1nc(NCCCn2ccnc2)c2oc3ccccc3c2n1,4,3,-0.65,0.099,-5,5.5*,13664*,nt,+,
COc1ccc(NC(=O)Cn2nc3n(c2=S)CCC3)cc1,-8,15,-0.093,1.4,-12,0.012,nt,nt,nt,
CC(C)Cc1nc(N2CCN(C(=O)c3ccco3)CC2)c(C#N)c2c1CCC2,1,12,0.25,0.11,4,7.5*,12548*,1660,+,
CCN(CC)C(=O)c1ccc(C)c(Br)c1,6,-8,0.2,0.027,5,0.0033,nt,nt,nt,
Cc1ccc(-n2ncc(C#N)c2/N=C/N2CCCCCC2)cc1,10,6,0.5,-2*,6,20*,17800*,1536,+,M1 antag confirm=560*;mGluR4 antag=196
N#Cc1cnn(Cc2ccccc2)c1/N=C/N1CCOCC1,-16,-3,-0.22,-0.33,10,5.5*,8140*,1300,i,
O=S(=O)(O)c1c(O)cnc2ccccc12,nt,nt,nt,nt,-5,nt,nt,nt,nt,
O=C(C1CC(c2ccc(F)cc2)=NO1)N1CCc2ccccc2C1 (stereo not drawn),3,0,-0.014,0.0095,12,0.18,nt,nt,nt,
